Tested on: Japanese patients with advanced solid tumors
Assay: Phase 1 study: safety, tolerability, DLT and treatment-emergent adverse events
Assay type: in vivo, human
Procedure, shortened: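 Open-label single-arm dose levels of 80 or 105 mg/m2 IV were given on day 1 of 14-day cycles, with at most 6 patients per level. Adverse events were graded by CTCAE v4.03. DLTs were related events in cycle 1 meeting predefined hematologic or nonhematologic criteria. Tolerability required a cycle 1 DLT rate <33%. Primary G-CSF prophylaxis was barred during DLT evaluation; G-CSF was allowed for treatment-emergent neutropenia and as secondary prophylaxis.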

## COc1cccc(OCCCN)c1-c1cc(Nc2cnc(C#N)cn2)n[nH]1 [Prexasertib]
80 mg/m^2 N = 6, Grade 4
  TEAE related to study treatment: Febrile neutropenia: 1 (16.7) n (%)
  TEAE related to study treatment: Headache: 0 n (%)
  TEAE related to study treatment: Hypocalcemia: 0 n (%)
  TEAE related to study treatment: Leukopenia: 3 (50.0) n (%)
  TEAE related to study treatment: Lung infection: 0 n (%)
  TEAE related to study treatment: Lymphocytopenia: 0 n (%)
  TEAE related to study treatment: Nausea: 0 n (%)
  TEAE related to study treatment: Neutropenia: 3 (50.0) n (%)
  TEAE related to study treatment: Pyrexia: 0 n (%)
  TEAE related to study treatment: Rash: 0 n (%)
  TEAE related to study treatment: Rash maculopapular: 0 n (%)
  TEAE related to study treatment: SVE (supraventricular extrasystoles): 0 n (%)
  TEAE related to study treatment: Stomatitis: 0 n (%)
  TEAE related to study treatment: Thrombocytopenia: 1 (16.7) n (%)
80 mg/m^2 group
  Patients with at least 1 AE that led to a dose adjustment: 5 patients
  Patients with at least 1 AE that led to a dose delay: 3 patients
80 mg/m^2 group (80 to 60 mg/m^2)
  Patients with at least 1 AE that led to dose reduction: 4 patients
105 mg/m^2 N = 6, Any grade
  TEAE related to study treatment: Anemia: 0 n (%)
  TEAE related to study treatment: Any: 6 (100) n (%)
  TEAE related to study treatment: Atrial fibrillation: 0 n (%)
  TEAE related to study treatment: Constipation: 1 (16.7) n (%)
  TEAE related to study treatment: ECG QT prolonged: 0 n (%)
  TEAE related to study treatment: Fatigue: 1 (16.7) n (%)
  TEAE related to study treatment: Febrile neutropenia: 1 (16.7) n (%)
  TEAE related to study treatment: Headache: 1 (16.7) n (%)
  TEAE related to study treatment: Hypocalcemia: 1 (16.7) n (%)
  TEAE related to study treatment: Leukopenia: 6 (100) n (%)
  TEAE related to study treatment: Lung infection: 0 n (%)
  TEAE related to study treatment: Lymphocytopenia: 0 n (%)
  TEAE related to study treatment: Nausea: 0 n (%)
  TEAE related to study treatment: Neutropenia: 6 (100) n (%)
  TEAE related to study treatment: Pyrexia: 1 (16.7) n (%)
  TEAE related to study treatment: Rash: 0 n (%)
  TEAE related to study treatment: Rash maculopapular: 1 (16.7) n (%)
  TEAE related to study treatment: SVE (supraventricular extrasystoles): 0 n (%)
  TEAE related to study treatment: Stomatitis: 0 n (%)
  TEAE related to study treatment: Thrombocytopenia: 4 (66.7) n (%)
105 mg/m^2 N = 6, Grade 3
  TEAE related to study treatment: Anemia: 0 n (%)
  TEAE related to study treatment: Any: 3 (50.0) n (%)
  TEAE related to study treatment: Atrial fibrillation: 0 n (%)
  TEAE related to study treatment: Constipation: 0 n (%)
  TEAE related to study treatment: ECG QT prolonged: 0 n (%)
  TEAE related to study treatment: Fatigue: 0 n (%)
  TEAE related to study treatment: Febrile neutropenia: 1 (16.7) n (%)
  TEAE related to study treatment: Headache: 0 n (%)
  TEAE related to study treatment: Hypocalcemia: 0 n (%)
  TEAE related to study treatment: Leukopenia: 4 (66.7) n (%)
  TEAE related to study treatment: Lung infection: 0 n (%)
  TEAE related to study treatment: Lymphocytopenia: 0 n (%)
  TEAE related to study treatment: Nausea: 0 n (%)
  TEAE related to study treatment: Neutropenia: 3 (50.0) n (%)
  TEAE related to study treatment: Pyrexia: 0 n (%)
  TEAE related to study treatment: Rash: 0 n (%)
  TEAE related to study treatment: Rash maculopapular: 0 n (%)
  TEAE related to study treatment: SVE (supraventricular extrasystoles): 0 n (%)
  TEAE related to study treatment: Stomatitis: 0 n (%)
  TEAE related to study treatment: Thrombocytopenia: 1 (16.7) n (%)
105 mg/m^2 N = 6, Grade 3 + 4
  TEAE related to study treatment: Anemia: 0 n (%)
  TEAE related to study treatment: Any: 6 (100) n (%)
  TEAE related to study treatment: Atrial fibrillation: 0 n (%)
  TEAE related to study treatment: Constipation: 0 n (%)
  TEAE related to study treatment: ECG QT prolonged: 0 n (%)
  TEAE related to study treatment: Fatigue: 0 n (%)
  TEAE related to study treatment: Febrile neutropenia: 1 (16.7) n (%)
  TEAE related to study treatment: Headache: 0 n (%)
  TEAE related to study treatment: Hypocalcemia: 0 n (%)
  TEAE related to study treatment: Leukopenia: 5 (83.3) n (%)
